Reference: ChEMBL document CHEMBL5678805, “Intermittent administration of MEK inhibitor GDC-0973 plus PI3K inhibitor GDC-0941 triggers robust apoptosis and tumor growth inhibition” (Cancer Res, 2012)
pIC50: −log10 of the molar value. The source made the active and inactive calls. The calls are words filed in the database; no cut-off is given here.

Experiments:
[1] = molecular target: Ribosomal protein S6 kinase beta-1 (Homo sapiens, UniProt P23443); test: Inhibition of p70S6K (unknown origin)
[2] = molecular target: Calcium/calmodulin-dependent protein kinase type 1 (Homo sapiens, UniProt Q14012); test: Inhibition of CaMK1 (unknown origin)
[3] = molecular target: Vascular endothelial growth factor receptor 1 (Homo sapiens, UniProt P17948); test: Inhibition of Flt1 (unknown origin)
Chain of Vascular endothelial growth factor receptor 1 (P17948 whole entry): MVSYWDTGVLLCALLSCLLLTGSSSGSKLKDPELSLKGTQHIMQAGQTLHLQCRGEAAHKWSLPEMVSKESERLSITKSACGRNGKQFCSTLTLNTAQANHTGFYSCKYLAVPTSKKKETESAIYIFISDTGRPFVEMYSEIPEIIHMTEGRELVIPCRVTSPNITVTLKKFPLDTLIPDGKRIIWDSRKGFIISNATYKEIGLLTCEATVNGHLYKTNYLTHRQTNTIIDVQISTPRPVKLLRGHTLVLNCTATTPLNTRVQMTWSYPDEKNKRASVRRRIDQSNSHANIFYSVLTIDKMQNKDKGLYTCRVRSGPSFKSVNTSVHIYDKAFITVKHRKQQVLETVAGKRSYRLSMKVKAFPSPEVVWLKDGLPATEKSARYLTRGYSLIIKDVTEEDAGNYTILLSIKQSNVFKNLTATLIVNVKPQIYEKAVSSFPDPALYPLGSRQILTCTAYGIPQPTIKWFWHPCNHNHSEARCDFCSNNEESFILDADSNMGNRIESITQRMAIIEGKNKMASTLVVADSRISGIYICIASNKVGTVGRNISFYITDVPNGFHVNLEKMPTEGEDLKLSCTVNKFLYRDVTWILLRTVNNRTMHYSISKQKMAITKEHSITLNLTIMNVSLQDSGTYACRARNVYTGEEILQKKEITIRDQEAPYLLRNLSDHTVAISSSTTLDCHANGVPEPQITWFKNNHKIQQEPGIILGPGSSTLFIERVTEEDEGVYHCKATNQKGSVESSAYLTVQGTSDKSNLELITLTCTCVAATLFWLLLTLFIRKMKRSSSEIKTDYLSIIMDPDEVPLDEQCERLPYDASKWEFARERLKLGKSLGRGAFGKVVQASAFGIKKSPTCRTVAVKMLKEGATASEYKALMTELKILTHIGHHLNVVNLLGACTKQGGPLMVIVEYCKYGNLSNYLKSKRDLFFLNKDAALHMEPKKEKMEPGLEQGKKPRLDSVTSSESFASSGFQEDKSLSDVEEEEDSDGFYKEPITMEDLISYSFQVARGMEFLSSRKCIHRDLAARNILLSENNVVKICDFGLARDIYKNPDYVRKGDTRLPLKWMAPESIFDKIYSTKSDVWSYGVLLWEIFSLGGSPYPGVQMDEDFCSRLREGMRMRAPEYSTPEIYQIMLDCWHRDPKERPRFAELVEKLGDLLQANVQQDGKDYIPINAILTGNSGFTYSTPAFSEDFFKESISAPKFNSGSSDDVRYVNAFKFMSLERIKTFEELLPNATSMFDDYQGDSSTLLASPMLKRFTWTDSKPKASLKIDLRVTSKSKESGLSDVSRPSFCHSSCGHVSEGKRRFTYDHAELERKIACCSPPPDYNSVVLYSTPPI

[4] = molecular target: Mitogen-activated protein kinase 3 (Homo sapiens, UniProt P27361); test: Inhibition of ERK1 (unknown origin)
[5] = system: DLD-1; test: Antitumor activity against human DLD-1 cells xenografted in mouse assessed as tumor growth inhibition at 10 mg/kg, po administered every third day for 21 days in presence of 4-(2-(1H-indazol-4-yl)-6-((4-(methylsulfonyl)piperazin-1-yl)methyl)thieno[3,2-d]pyrimidin-4-yl)morpholine; type: functional; settings: DLD-1, 504 h, time 21 day, read-out: TGI
In short: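 Human tumor xenografts in mice. Drugs given orally, as single agents or combined with the PI3K inhibitor. Schedules were daily (QD) or every third day (Q3D) over 21 days. Tumor volume was measured by caliper as (L×W×W)/2. %TGI = 100×[1 − AUC(treatment/d)/AUC(vehicle/d)] from fitted growth curves, with group means. Tumor lysates were immunoblotted for pS6.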

[6] = molecular target: Angiopoietin-1 receptor (Homo sapiens, UniProt Q02763); test: Inhibition of Tie-2 (unknown origin)
Chain of Angiopoietin-1 receptor (Q02763 whole entry): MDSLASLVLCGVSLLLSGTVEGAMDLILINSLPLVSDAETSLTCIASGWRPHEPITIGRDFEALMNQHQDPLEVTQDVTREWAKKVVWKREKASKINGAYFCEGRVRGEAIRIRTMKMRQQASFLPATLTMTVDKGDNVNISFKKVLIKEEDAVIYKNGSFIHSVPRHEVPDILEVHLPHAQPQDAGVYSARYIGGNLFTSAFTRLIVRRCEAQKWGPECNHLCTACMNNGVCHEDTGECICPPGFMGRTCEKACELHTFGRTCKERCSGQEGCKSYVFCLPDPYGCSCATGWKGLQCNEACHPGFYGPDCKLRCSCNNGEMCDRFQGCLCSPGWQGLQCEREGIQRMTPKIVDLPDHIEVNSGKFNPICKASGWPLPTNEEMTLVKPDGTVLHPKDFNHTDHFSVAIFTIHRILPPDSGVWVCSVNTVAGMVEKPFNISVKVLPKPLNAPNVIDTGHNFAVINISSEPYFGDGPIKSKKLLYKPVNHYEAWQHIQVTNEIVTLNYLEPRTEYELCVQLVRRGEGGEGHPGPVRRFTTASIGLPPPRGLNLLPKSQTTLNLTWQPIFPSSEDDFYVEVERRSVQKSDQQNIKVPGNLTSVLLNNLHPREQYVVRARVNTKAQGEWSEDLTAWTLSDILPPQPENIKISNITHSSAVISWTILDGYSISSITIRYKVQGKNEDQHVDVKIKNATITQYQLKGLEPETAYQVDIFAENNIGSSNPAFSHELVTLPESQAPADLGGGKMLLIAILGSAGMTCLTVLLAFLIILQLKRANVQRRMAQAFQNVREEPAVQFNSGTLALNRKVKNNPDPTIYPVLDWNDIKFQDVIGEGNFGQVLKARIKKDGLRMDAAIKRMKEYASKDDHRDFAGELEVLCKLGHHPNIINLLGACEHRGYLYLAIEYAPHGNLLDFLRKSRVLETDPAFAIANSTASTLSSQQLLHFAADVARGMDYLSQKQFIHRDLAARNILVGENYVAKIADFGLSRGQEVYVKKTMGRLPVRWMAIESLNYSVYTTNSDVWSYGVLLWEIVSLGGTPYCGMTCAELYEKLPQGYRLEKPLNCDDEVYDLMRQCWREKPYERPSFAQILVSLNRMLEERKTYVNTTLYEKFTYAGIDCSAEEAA

[7] = system: NCI-H460; test: Antitumor activity against human NCI-H460 cells harboring KRAS Q61H/PIK3CA E545K/LKB1 Q37/CDKN2A mutant xenografted in mouse assessed as tumor growth inhibition at 2.5 mg/kg, po; type: functional; settings: read-out: TGI
In short: (§1)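 Human tumor xenografts in mice were dosed orally at the indicated mg/kg. Tumor volume was measured with calipers as (L×W×W)/2. %TGI = 100 × [1 − (AUC treatment/d)/(AUC vehicle/d)], using the area under the fitted tumor-growth curve per day for each dose group relative to vehicle.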

[8] = system: NCI-H520; test: Antitumor activity against human NCI-H520 cells harboring TP53 W146 and CDKN2A G G45 mutant xenografted in mouse assessed as tumor growth inhibition at 10 mg/kg, po; type: functional; settings: read-out: TGI; in short: as §1
[9] = system: MIA PaCa-2; test: Antitumor activity against human MIA PaCa-2 cells harboring KRAS G12C/NOTCH1 L2458V mutant xenografted in mouse assessed as tumor growth inhibition at 5 mg/kg, po; type: functional; settings: read-out: TGI; in short: as §1
[10] = system: 888-mel; test: Inhibition of ERK phosphorylation in human 888-mel cells incubated for 24 hrs by immunoblotting analysis; type: cell-based
[11] = system: LOX IMVI; test: Antiproliferative activity against human LOX IMVI cells assessed reduction in cell viability incubated for 4 days in presence of 4-(2-(1H-indazol-4-yl)-6-((4-(methylsulfonyl)piperazin-1-yl)methyl)thieno[3,2-d]pyrimidin-4-yl)morpholine by celltiter-glo assay; type: functional; settings: time 4 day
In short: (§2)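 4-day CellTiter-Glo viability read-out on melanoma lines, cells exposed to increasing concentrations of each inhibitor alone and in combination.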

[12] = system: A2058; test: Antitumor activity against human A2058 cells harboring BRAF V600E/PTEN L112Q/V175/TP53 V274F mutant xenografted in mouse assessed as tumor growth inhibition at 5 mg/kg, po; type: functional; settings: read-out: TGI
In short: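 Mice carrying human tumor xenografts dosed orally once daily for 21 consecutive days. Tumor volume measured by calipers as (L×W×W)/2. %TGI = 100×[1 − AUC(treatment/day)/AUC(vehicle/day)], using the area under the fitted growth curve relative to vehicle.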

[13] = molecular target: Mitogen-activated protein kinase 8 (Homo sapiens, UniProt P45983); test: Inhibition of JNK1 (unknown origin)
[14] = molecular target: Serine/threonine-protein kinase Chk1 (Homo sapiens, UniProt O14757); test: Inhibition of CHK1 (unknown origin)
[15] = system: 888-mel; test: Upregulation of Bim level in human 888-mel cells preincubated with compound for 24 hrs followed by compound washout and measured after 2 hrs by immunoblotting analysis; type: functional, cell-based
[16] = molecular target: Beta-adrenergic receptor kinase 1 (Homo sapiens, UniProt P25098); test: Inhibition of GRK2 (unknown origin)
Chain of Beta-adrenergic receptor kinase 1 (P25098 whole entry): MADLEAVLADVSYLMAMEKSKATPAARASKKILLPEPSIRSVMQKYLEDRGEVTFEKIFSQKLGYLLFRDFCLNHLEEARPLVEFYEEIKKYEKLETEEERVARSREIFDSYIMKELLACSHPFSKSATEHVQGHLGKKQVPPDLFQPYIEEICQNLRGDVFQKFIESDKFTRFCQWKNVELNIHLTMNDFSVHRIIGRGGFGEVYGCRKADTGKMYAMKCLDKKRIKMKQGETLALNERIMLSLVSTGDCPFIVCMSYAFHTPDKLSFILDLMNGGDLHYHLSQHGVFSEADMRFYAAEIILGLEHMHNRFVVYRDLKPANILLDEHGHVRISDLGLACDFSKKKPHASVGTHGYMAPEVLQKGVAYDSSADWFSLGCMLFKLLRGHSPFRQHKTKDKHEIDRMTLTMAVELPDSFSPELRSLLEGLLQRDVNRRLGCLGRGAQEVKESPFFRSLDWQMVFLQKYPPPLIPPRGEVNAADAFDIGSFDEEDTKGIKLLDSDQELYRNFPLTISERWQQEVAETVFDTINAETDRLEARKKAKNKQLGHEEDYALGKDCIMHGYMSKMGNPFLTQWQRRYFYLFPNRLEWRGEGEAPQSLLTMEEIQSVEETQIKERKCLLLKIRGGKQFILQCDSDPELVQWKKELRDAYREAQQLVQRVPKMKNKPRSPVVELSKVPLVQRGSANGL

[17] = molecular target: Tyrosine-protein kinase BTK (Homo sapiens, UniProt Q06187); test: Inhibition of Btk (unknown origin)
Chain of Tyrosine-protein kinase BTK (Q06187 whole entry): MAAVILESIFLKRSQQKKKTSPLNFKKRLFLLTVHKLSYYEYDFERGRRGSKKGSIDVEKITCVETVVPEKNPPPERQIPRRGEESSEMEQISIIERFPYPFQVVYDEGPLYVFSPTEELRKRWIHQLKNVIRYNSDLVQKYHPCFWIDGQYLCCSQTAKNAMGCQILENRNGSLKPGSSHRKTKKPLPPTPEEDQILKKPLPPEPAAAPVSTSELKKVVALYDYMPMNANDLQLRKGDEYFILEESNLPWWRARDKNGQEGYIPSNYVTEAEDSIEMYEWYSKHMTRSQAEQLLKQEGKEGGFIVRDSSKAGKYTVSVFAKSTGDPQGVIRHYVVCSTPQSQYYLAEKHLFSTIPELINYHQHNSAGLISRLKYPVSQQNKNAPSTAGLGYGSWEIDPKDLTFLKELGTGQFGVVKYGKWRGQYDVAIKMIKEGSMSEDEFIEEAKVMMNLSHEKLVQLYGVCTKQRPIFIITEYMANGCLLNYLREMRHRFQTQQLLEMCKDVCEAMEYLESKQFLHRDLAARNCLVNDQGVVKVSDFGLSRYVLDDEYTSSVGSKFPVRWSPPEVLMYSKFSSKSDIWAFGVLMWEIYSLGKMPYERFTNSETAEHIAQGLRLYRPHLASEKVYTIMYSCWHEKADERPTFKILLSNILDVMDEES

[18] = molecular target: Tyrosine-protein kinase SYK (Homo sapiens, UniProt P43405); test: Inhibition of SYK (unknown origin)
[19] = system: NCI-H2122; test: Antitumor activity against human NCI-H2122 cells xenografted in mouse assessed as tumor growth inhibition at 5 mg/kg, po administered once a day for 21 days; type: functional; settings: NCI-H2122, 504 h, read-out: TGI, time 21 day
In short: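 Mice bearing NCI-H2122 xenografts were given MEK inhibitor, PI3K inhibitor, or both, orally once daily for 21 consecutive days at the doses labeled. Caliper tumor volumes were calculated as (L×W×W)/2. %TGI was derived from the AUC of the fitted growth curve per day relative to vehicle.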

[20] = Inhibition of AMPK (unknown origin); design: species or system Homo sapiens
[21] = system: NCI-H2122; test: Antitumor activity against human NCI-H2122 cells xenografted in mouse assessed as reduction in ERK phosphorylation at 1 to 10 mg/kg, po administered for 3 days and measured at 8 hrs by Western blot analysis; type: functional; design: scale not given: the % may be the effect or the level left; settings: time 80 hrs
In short: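 NCI-H2122 xenograft mice received 3 daily oral doses of 1, 3, 5 or 10 mg/kg. Tumors were collected 2, 8 and 24 h after the last dose, pulverized on dry ice and lysed. Lysates were run on 4–12% SDS-PAGE and transferred to nitrocellulose. p-ERK1/2 and t-ERK1/2 bands were quantified on an Odyssey imager and expressed relative to vehicle-treated mice (0 h).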

[22] = molecular target: Serine/threonine-protein kinase 24 (Homo sapiens, UniProt Q9Y6E0); test: Inhibition of STK24 (unknown origin)
[23] = system: RPMI-7951; test: Antiproliferative activity against human RPMI-7951 cells assessed reduction in cell viability incubated for 4 days in presence of 4-(2-(1H-indazol-4-yl)-6-((4-(methylsulfonyl)piperazin-1-yl)methyl)thieno[3,2-d]pyrimidin-4-yl)morpholine by celltiter-glo assay; type: functional; settings: time 4 day; in short: as §2
[24] = molecular target: Dual specificity tyrosine-phosphorylation-regulated kinase 2 (Homo sapiens, UniProt Q92630); test: Inhibition of DYRK2 (unknown origin)
[25] = molecular target: Tyrosine-protein kinase JAK2 (Homo sapiens, UniProt O60674); test: Inhibition of JAK2 (unknown origin)
Chain of Tyrosine-protein kinase JAK2 (O60674 whole entry): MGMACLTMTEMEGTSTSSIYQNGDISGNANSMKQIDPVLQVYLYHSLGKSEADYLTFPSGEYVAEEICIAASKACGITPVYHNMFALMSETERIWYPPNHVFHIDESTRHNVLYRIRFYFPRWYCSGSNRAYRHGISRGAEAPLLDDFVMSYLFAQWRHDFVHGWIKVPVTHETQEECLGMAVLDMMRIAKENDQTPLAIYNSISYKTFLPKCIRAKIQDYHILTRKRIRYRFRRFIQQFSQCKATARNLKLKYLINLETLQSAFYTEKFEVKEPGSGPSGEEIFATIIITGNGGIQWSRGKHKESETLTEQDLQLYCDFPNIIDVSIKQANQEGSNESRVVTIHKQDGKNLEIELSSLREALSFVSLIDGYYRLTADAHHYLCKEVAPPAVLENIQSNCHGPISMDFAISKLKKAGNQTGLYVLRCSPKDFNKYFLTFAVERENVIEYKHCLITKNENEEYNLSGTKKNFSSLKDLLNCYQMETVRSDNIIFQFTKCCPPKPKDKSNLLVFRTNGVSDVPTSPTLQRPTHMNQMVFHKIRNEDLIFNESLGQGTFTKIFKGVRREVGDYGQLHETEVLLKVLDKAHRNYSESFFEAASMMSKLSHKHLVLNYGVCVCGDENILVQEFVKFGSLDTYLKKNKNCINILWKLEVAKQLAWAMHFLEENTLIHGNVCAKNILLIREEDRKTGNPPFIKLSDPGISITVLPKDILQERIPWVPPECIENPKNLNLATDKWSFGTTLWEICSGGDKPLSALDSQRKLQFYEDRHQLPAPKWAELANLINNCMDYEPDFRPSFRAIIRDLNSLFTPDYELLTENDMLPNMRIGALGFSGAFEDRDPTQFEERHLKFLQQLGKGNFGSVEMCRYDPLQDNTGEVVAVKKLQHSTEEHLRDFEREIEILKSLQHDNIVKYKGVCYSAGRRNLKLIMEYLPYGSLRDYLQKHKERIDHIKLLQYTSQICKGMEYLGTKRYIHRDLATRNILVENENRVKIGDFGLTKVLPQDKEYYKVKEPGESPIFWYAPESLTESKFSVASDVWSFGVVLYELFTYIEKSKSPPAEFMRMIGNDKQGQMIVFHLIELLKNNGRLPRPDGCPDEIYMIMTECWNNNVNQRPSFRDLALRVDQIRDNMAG

[26] = system: EBC-1; test: Antitumor activity against human EBC-1 cells harboring MET amp and EGFR G719S/L858R mutant xenografted in mouse assessed as tumor growth inhibition at 10 mg/kg, po; type: functional; settings: read-out: TGI
In short: (§3)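 Single-agent dose ranging in human tumor xenograft mice at 2.5, 5 or 10 mg/kg oral. Tumor volume was measured by caliper as (L×W×W)/2. %TGI = 100×[1 − AUC(treatment/d)/AUC(vehicle/d)] from the fitted growth curve per dose group, relative to vehicle.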

[27] = system: EBC-1; test: Antitumor activity against human EBC-1 cells harboring MET amp and EGFR G719S/L858R mutant xenografted in mouse assessed as tumor growth inhibition at 5 mg/kg, po; type: functional; settings: read-out: TGI; in short: as §3
[28] = molecular target: Proto-oncogene tyrosine-protein kinase Src (Homo sapiens, UniProt P12931); test: Inhibition of SRC (unknown origin)

pIC50 [1]: < 5.00
pIC50 [2]: < 5.00
pIC50 [3]: < 5.00
pIC50 [4]: < 5.00
pIC50 [6]: < 5.00
pIC50 [13]: < 5.00
pIC50 [14]: < 5.00
pIC50 [16]: < 5.00
pIC50 [17]: < 5.00
pIC50 [18]: < 5.00
pIC50 [20]: < 5.00
pIC50 [22]: < 5.00
pIC50 [24]: < 5.00
pIC50 [25]: < 5.00
pIC50 [28]: < 5.00
SMILES: O=C(c1ccc(F)c(F)c1Nc1ccc(I)cc1F)N1CC(O)([C@@H]2CCCCN2)C1 [COBIMETINIB]
inhibition in vivo at 10 mg/kg [5]: 72%
inhibition in vivo at 2.5 mg/kg [7]: 32%
inhibition in vivo at 10 mg/kg [8]: 21%
inhibition in vivo at 5 mg/kg [9]: 6%
inhibition [10]: Active
Activity [11]: 60%
inhibition in vivo at 5 mg/kg [12]: 12.7%
Activity [15]: Active
inhibition in vivo at 5 mg/kg [19]: 49%
Activity [21]: 83%
Activity [23]: 60%
inhibition in vivo at 10 mg/kg [26]: 40%
inhibition in vivo at 5 mg/kg [27]: 7%
